The text below walks through data of paper PMC5327638 (Theranostics, 2017).

Series [1] has as its system MDAMB231 X4 tumor-bearing Balb/c nude mice. Briefly: In vivo SPECT imaging in tumor-bearing mice. The arrangement: species or system mouse. To be noted: i.v., 50 μg, 10 MBq; 24 hrs post-injection; n=5.
Series [2] has the same test system. Briefly: Biodistribution by radiodetection. Format: in vivo, mouse. Conditions: 24 h after i.v. 50 μg (10 MBq), ^111In. In outline: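 Tracer was labelled with 111In alone or with 111In plus 165Ho, and 50 μg (10 MBq) was given i.v.; some mice had SPECT at 24 h first. Mice were killed at 24 h, and tissues were excised and weighed; dual-label samples were halved before weighing. Gamma counting used 245 keV for 60 s. cpm were converted to MBq, corrected for decay and counting efficiency. %ID/g = (MBq in tissue/injected dose ×100%)/tissue weight.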

Series [3] concerns the target chemokine receptor 4 (CXCR4), MDAMB231 X4 cells (Homo sapiens, UniProt P61073). Briefly: Fluorescence flow cytometry saturation binding. In outline: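 Trypsinised cells (300000 per aliquot) were exposed to tracer at 0–1000 nM in 0.1% BSA/PBS for 1 hr at 4 °C, washed three times and resuspended. Flow cytometry used a 635 nm laser with a […] filter. Mean fluorescence counts gave saturation curves. Triplicates, total n=6.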

Chain of chemokine receptor 4 (CXCR4), MDAMB231 X4 cells (P61073 whole entry): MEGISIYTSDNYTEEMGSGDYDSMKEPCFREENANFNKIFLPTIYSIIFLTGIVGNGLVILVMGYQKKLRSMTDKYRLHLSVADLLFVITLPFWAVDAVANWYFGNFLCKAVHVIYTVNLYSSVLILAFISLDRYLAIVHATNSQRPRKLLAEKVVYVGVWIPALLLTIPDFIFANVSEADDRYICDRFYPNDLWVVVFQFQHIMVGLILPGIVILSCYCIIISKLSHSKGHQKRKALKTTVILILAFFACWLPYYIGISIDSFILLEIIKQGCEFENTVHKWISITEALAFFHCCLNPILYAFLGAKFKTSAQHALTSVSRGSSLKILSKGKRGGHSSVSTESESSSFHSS

On to `CC(=O)N[C@@H](CCCNC(=N)N)C(=O)N[C@@H](CCCNC(=N)N)C(=O)N[C@@H](Cc1ccc2ccccc2c1)C(=O)N[C@H]1CSSC[C@@H](C(=O)N[C@@H](CCCNC(=N)N)C(N)=O)NC(=O)[C@H](CCCNC(N)=O)NC(=O)[C@H](CCCNC(=N)N)NC(=O)[C@H](Cc2ccc(O)cc2)NC(=O)[C@@H]2CCCN2C(=O)[C@@H](CCCCNC(=O)CCCNC(=O)[C@H](CCCCNC(=O)CCCCCN2C(=CC=CC=CC3=[N+](CCCCS(=O)(=O)O)c4ccc(S(=O)(=O)[O-])cc4C3(C)C)C(C)(C)c3cc(S(=O)(=O)O)ccc32)NC(=O)CN(CCN(CC(=O)O)CC(=O)O)CCN(CC(=O)O)CC(=O)O)NC(=O)[C@H](CCCNC(=N)N)NC(=O)[C@H](CCCNC(N)=O)NC(=O)[C@H](Cc2ccc(O)cc2)NC1=O` (single isomer, unassigned) [^111In-hybrid-Cy5-Ac-TZ14011, metal not drawn], for which the “uptake on SPECT images” value in series [1] is “high uptake in the liver and kidneys as well as in the tumor”. Moreover, the “uptake in tumor exceeding uptake in muscle, factor” value in series [2] stood at 6. In series [3], `CC(=O)N[C@@H](CCCNC(=N)N)C(=O)N[C@@H](CCCNC(=N)N)C(=O)N[C@@H](Cc1ccc2ccccc2c1)C(=O)N[C@H]1CSSC[C@@H](C(=O)N[C@@H](CCCNC(=N)N)C(N)=O)NC(=O)[C@H](CCCNC(N)=O)NC(=O)[C@H](CCCNC(=N)N)NC(=O)[C@H](Cc2ccc(O)cc2)NC(=O)[C@@H]2CCCN2C(=O)[C@@H](CCCCNC(=O)CCCNC(=O)[C@H](CCCCNC(=O)CCCCCN2C(=CC=CC=CC3=[N+](CCCCS(=O)(=O)O)c4ccc(S(=O)(=O)[O-])cc4C3(C)C)C(C)(C)c3cc(S(=O)(=O)O)ccc32)NC(=O)CN(CCN(CC(=O)O)CC(=O)O)CCN(CC(=O)O)CC(=O)O)NC(=O)[C@H](CCCNC(=N)N)NC(=O)[C@H](CCCNC(N)=O)NC(=O)[C@H](Cc2ccc(O)cc2)NC1=O` (single isomer, unassigned) [hybrid-Cy5-Ac-TZ14011] returned a Kd of 245 ± 65 nM. In series [3] (Cy5, saturation binding, n=6), the “maximum signal intensity, flow cytometry” value turned out to be 1100 fluorescence counts. On to `CC(=O)N[C@@H](CCCNC(=N)N)C(=O)N[C@@H](CCCNC(=N)N)C(=O)N[C@@H](Cc1ccc2ccccc2c1)C(=O)N[C@H]1CSSC[C@@H](C(=O)N[C@@H](CCCNC(=N)N)C(N)=O)NC(=O)[C@H](CCCNC(N)=O)NC(=O)[C@H](CCCNC(=N)N)NC(=O)[C@H](Cc2ccc(O)cc2)NC(=O)[C@@H]2CCCN2C(=O)[C@@H](CCCCNC(=O)CCCNC(=O)[C@H](CCCCNC(=O)CCCCCN2C(=CC=CC=CC3=[N+](CCCCS(=O)(=O)O)c4ccc(S(=O)(=O)[O-])cc4C3(C)C)C(C)(C)c3cc(S(=O)(=O)O)ccc32)NC(=O)CN(CCN(CC(=O)O)CC(=O)O)CCN(CC(=O)O)CC(=O)O)NC(=O)[C@H](CCCNC(=N)N)NC(=O)[C@H](CCCNC(N)=O)NC(=O)[C@H](Cc2ccc(O)cc2)NC1=O` (single isomer, unassigned) [^111In(^165Ho)-hybrid-Cy5-Ac-TZ14011, metal not drawn], for which, in series [2] (n=3-5), the “tumor to muscle ratio (T/M), radiodetection” value turned out to be 4.38 ± 1.51.
